Measurements reported in PMC10644204 (Pharmacology Research & Perspectives, 2023).
Where “and” joins values, the source holds several entries; their conditions need not be identical. Identical values can stand only once. Entries after “also recorded” stand apart in the source; their conditions may differ. Like-named read-outs stand apart in the source and are kept apart here.

How the values were obtained:
[1] = Plasma pharmacokinetics, part 2 main QTc study; type: in vivo, human; conditions: for Cτ, geometric mean (%CVb): moderate-fat meal, Day 7, n = 40
Procedure, shortened: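 Moderate-fat meal 30 min before each dose. Plasma sampled predose on Days 1, 5, 6 and 7, and on Day 7 at 0.5–24 h postdose. Test compound assayed by validated UHPLC-MS/MS (3.00–1000 ng mL−1).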

[2] = test system: dogs; conditions: single dose of GSK'254 17 mg kg^−1, cited from earlier work
[3] = GSK'254 200 mg QD, treatment-naive people living with HIV-1; cited from earlier work
[4] = test system: healthy participants; type: in vivo, human
[5] = Plasma pharmacokinetics, part 1 sentinel cohort; type: in vivo, human
Procedure, shortened: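 Part 1: healthy participants (n = 8) randomised 3:1 to test compound 500 mg or placebo orally once daily for 7 days, given with a moderate-fat meal (~600 cal, 30% fat) 30 min before dosing. Plasma sampled within 40 min predose on Days 1, 5, 6 and 7, and on Day 7 at 0.5–48 h postdose. Validated UHPLC-MS/MS, range 3.00–1000 ng mL−1.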

[6] = test system: HIV‐1; conditions: GSK'254 200 mg QD, treatment-naive people living with HIV-1, phase IIa; cited from earlier work
[7] = test system: healthy participants; experiment: Concentration-QTc analysis; type: in vivo, human
Procedure, shortened: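 Part 2: 12-lead ECGs extracted from continuous Holter recordings at baseline (Day −1; −45, −30, −15 min predose Day 1) and on Day 7 predose and 0.5–24 h postdose. ECGs taken before PK blood draws. QTcF by Fridericia. Mixed-effects model of ΔQTcF on plasma test compound concentration, with centred baseline QTcF, treatment and time fixed, and per-participant random slope and intercept.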

[8] = GSK'254 500 mg QD, 24 h post-dose

- Observations of ΔQTcF >30 ms ([4]; GSK'254 100 mg QD): no participants
- Outliers in HR changes (HR >100 bpm with a >25% increase in ΔHR) ([4]; GSK'254 100 mg QD): one participant at one time point
- LS mean ΔΔHR, lowest across time points ([4]; GSK'254 100 mg QD, 0.5 h post-dose, Day 7): −0.2 (−2.17–1.67) bpm
- LS mean ΔΔHR, highest across time points ([4]; GSK'254 100 mg QD, 24 h post-dose, Day 7): 2.6 (0.70–4.53) bpm
- ΔΔQTcF, LS mean (90% CI) ([4]; GSK'254 100 mg QD, Day 7, 0.5 h): 1.0 (−1.60, 3.59) ms
- ΔΔQTcF, LS mean (90% CI) ([4]; GSK'254 100 mg QD, Day 7, 1 h): 0.6 (−2.06, 3.33) ms
- ΔΔQTcF, LS mean (90% CI) ([4]; GSK'254 100 mg QD, Day 7, 2 h): 1.7 (−1.27, 4.73) ms
- ΔΔQTcF, LS mean (90% CI) ([4]; GSK'254 100 mg QD, Day 7, 3 h): 1.5 (−1.45, 4.51) ms
- ΔΔQTcF, LS mean (90% CI) ([4]; GSK'254 100 mg QD, Day 7, 4 h): 1.0 (−1.59, 3.54) ms
- ΔΔQTcF, LS mean (90% CI) ([4]; GSK'254 100 mg QD, Day 7, 4.5 h): 1.0 (−1.73, 3.82) ms
- ΔΔQTcF, LS mean (90% CI) ([4]; GSK'254 100 mg QD, Day 7, 5 h): 0.2 (−2.44, 2.80) ms
- ΔΔQTcF, LS mean (90% CI) ([4]; GSK'254 100 mg QD, Day 7, 6 h): 1.7 (−1.58, 4.97) ms
- ΔΔQTcF, LS mean (90% CI) ([4]; GSK'254 100 mg QD, Day 7, 8 h): −0.8 (−3.54, 1.90) ms
- ΔΔQTcF, LS mean (90% CI) ([4]; GSK'254 100 mg QD, Day 7, 10 h): 0.2 (−2.30, 2.65) ms
- ΔΔQTcF, LS mean (90% CI) ([4]; GSK'254 100 mg QD, Day 7, 12 h): 0.5 (−2.43, 3.35) ms
- ΔΔQTcF, LS mean (90% CI) ([4]; GSK'254 100 mg QD, Day 7, 24 h): 0.1 (−2.66, 2.76) ms
- ΔΔQTcF, LS mean (90% CI) ([4]; GSK'254 100 mg QD, Day 7, […]): 1.4 (−1.30, 4.13) ms
- ΔΔQTcF, LS mean (90% CI) ([4]; GSK'254 100 mg QD, Day 7, pre-dose): 1.4 (−0.88, 3.77) ms
- Maximum LS mean ΔΔQTcF ([4]; GSK'254 100 mg QD, at 2 and 6 h post-dose on Day 7): 1.7 ms
- Upper bound of the 90% CI of LS mean ΔΔQTcF ([4]; GSK'254 100 mg QD, through 24 h post-dose on Day 7): < 10 ms
- Observations of ΔQTcF >30 ms ([4]; GSK'254 500 mg QD): two participants (three time points)
- Outliers in HR changes (HR >100 bpm with a >25% increase in ΔHR) ([4]; GSK'254 500 mg QD): one participant at one time point
- Largest LS mean ΔΔHR ([4]; GSK'254 500 mg QD, 10 h post-dose on Day 7): 5.1 bpm
- LS mean placebo-corrected change from baseline in PR, lowest across post-dose time points [4, 8]: −1.8 (−4.00–0.36) ms
- LS mean placebo-corrected change from baseline in QRS, maximum value [4, 8]: 1.4 ms
- ΔΔQTcF, LS mean (90% CI) ([4]; GSK'254 500 mg QD, Day 7, 0.5 h): 7.2 (4.59, 9.83) ms
- ΔΔQTcF, LS mean (90% CI) ([4]; GSK'254 500 mg QD, Day 7, 1 h): 4.1 (1.34, 6.79) ms
- ΔΔQTcF, LS mean (90% CI) ([4]; GSK'254 500 mg QD, Day 7, 2 h): 6.5 (3.46, 9.55) ms
- ΔΔQTcF, LS mean (90% CI) ([4]; GSK'254 500 mg QD, Day 7, 3 h): 8.1 (5.06, 11.09) ms
- ΔΔQTcF, LS mean (90% CI) ([4]; GSK'254 500 mg QD, Day 7, 4 h): 8.6 (6.03, 11.22) ms
- ΔΔQTcF, LS mean (90% CI) ([4]; GSK'254 500 mg QD, Day 7, 4.5 h): 10.6 (7.75, 13.38) ms
- ΔΔQTcF, LS mean (90% CI) ([4]; GSK'254 500 mg QD, Day 7, 5 h): 9.6 (6.92, 12.24) ms
- ΔΔQTcF, LS mean (90% CI) ([4]; GSK'254 500 mg QD, Day 7, 6 h): 8.6 (5.27, 11.89) ms
- ΔΔQTcF, LS mean (90% CI) ([4]; GSK'254 500 mg QD, Day 7, 8 h): 8.1 (5.34, 10.85) ms
- ΔΔQTcF, LS mean (90% CI) ([4]; GSK'254 500 mg QD, Day 7, 10 h): 8.6 (6.14, 11.15) ms
- ΔΔQTcF, LS mean (90% CI) ([4]; GSK'254 500 mg QD, Day 7, 12 h): 6.0 (3.07, 8.89) ms
- ΔΔQTcF, LS mean (90% CI) ([4]; GSK'254 500 mg QD, Day 7, 24 h): 7.7 (4.94, 10.45) ms
- ΔΔQTcF, LS mean (90% CI) ([4]; GSK'254 500 mg QD, Day 7, […]): 9.2 (6.44, 11.93) ms
- ΔΔQTcF, LS mean (90% CI) ([4]; GSK'254 500 mg QD, Day 7, pre-dose): 7.1 (4.74, 9.46) ms
- LS mean placebo-corrected change from baseline in PR, highest across post-dose time points ([4]; GSK'254 500 mg QD, […] post-dose): 3.2 (0.86–5.57) ms
- Maximum LS mean ΔΔQTcF ([4]; GSK'254 500 mg QD, at 4.5 h post-dose on Day 7): 10.6 ms and 10.6 (7.75–13.38) ms
- AUC ([5]; human, plasma, oral, 500 mg): 68800 ng·h/mL
- Cmax ([5]; human, plasma, oral, 500 mg): 4440 ng/mL
- Cτ, geometric mean (%CVb) ([5]; part 1, GSK'254 500 mg QD 7 days, moderate-fat meal, Day 7, n = 6): 2080 ng mL^−1 and 2080 (32.4) ng mL^−1
Structure (SMILES): C=C(C)[C@@H]1CC[C@]2(NCCN3CCS(=O)(=O)CC3)CC[C@]3(C)[C@H](CC[C@@H]4[C@@]5(C)CC=C(C6=CC[C@@](CF)(C(=O)O)CC6)C(C)(C)[C@@H]5CC[C@]43C)[C@@H]12 [GSK'254]
- AUC ([1]; human, plasma, oral, 100 mg): 13800 ng·h/mL
- AUC ([1]; human, plasma, oral, 500 mg): 67500 ng·h/mL
- Cmax ([1]; human, plasma, oral, 500 mg): 4260 ng/mL
- Cτ, geometric mean (%CVb) ([1]; part 2, GSK'254 100 mg QD 7 days): 460 ng mL^−1 and 460 (40.3) ng mL^−1
- Cτ, geometric mean (%CVb) ([1]; part 2, GSK'254 500 mg QD 7 days): 2140 ng mL^−1 and 2140 (46.6) ng mL^−1
- Geometric mean steady-state exposure values with GSK'254 500 mg relative to GSK'254 100 mg ([1]; part 2, QD 7 days): ~ 5 fold
- Maximum concentration ([2]; dog): 7960 ng/mL
- QT interval effects ([2]; dogs, telemetry): minimal QT interval effects were observed in one dog
- Geometric mean Cmax [3]: 1860 ng/mL
- Clinically relevant effects on cardiac parameters (QTc prolongation, HR, cardiac conduction) ([4]; GSK'254 100 mg QD): No clinically relevant effects on cardiac parameters; also recorded: No clinically relevant effects on QTc prolongation, HR, or cardiac conduction
- Reports of QTcF >450 to ≤480 ms ([4]; GSK'254 100 mg QD): one participant (one time point)
- Reports of QTcF >450 to ≤480 ms ([4]; GSK'254 500 mg QD): one participant (one time point)
- Clinically relevant effects on heart rate or cardiac conduction (PR and QRS intervals) ([4]; both GSK'254 doses (100 and 500 mg QD)): Neither GSK'254 dose had clinically relevant effects on heart rate or cardiac conduction; also recorded: neither GSK'254 dose had a clinically relevant effect on cardiac conduction (PR and QRS intervals) or HR
- Mean reduction from baseline in HIV-1 RNA [6]: 2 log10 copies/mL
- Treatment effect-specific intercept of the concentration-QTc model ([7]; Day 7): 0.61 ms
- Model-predicted ΔΔQTcF at geometric mean GSK'254 Cmax ([7]; GSK'254 100 mg): 2.72 ms
- Model-predicted ΔΔQTcF at geometric mean GSK'254 Cmax ([7]; GSK'254 500 mg): 11.49 ms
- Estimated population slope of the concentration-QTc model ([7]; ΔΔQTcF vs GSK'254 plasma concentration, Day 7): 0.0025 ms per ng mL^−1
